In PMC3016154 (Journal of biomolecular screening, 2010):

Columns and labels:
[1] = tested on: EAAT2 protein expression; details: mice, intraperitoneal injection; cited from earlier work
[2] = tested on: EAAT2; details: cited from earlier work
[3] = tested on: EAAT2 protein expression (human EAAT2 transcripts with the 1091-nucleotides 5′ UTR); assay: Cell-based ELISA for EAAT2 protein expression in PA-EAAT2 cells; details: retinoic acid 1.5 μg/mL, 384-well format, vs DMSO
In short: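 PA-EAAT2 cells at 8000/well, grown 36 h in 2% FBS DMEM with geneticin, then switched to serum-free DMEM/geneticin and exposed 72 h (0.20% DMSO final). Fixed 2 h in 4% formaldehyde; peroxide quench, milk block; rabbit anti-EAAT2 1:2000 overnight at 4°C, HRP anti-rabbit 1:6000 for 2 h; chemiluminescence read at 40 min. % activation vs DMSO wells; EC50 from 12-point 3-fold series, […], quadruplicate.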

CO/N=C(\C(=O)N[C@@H]1C(=O)N2C(C(=O)O)=C(CSc3nc(=O)c(=O)[nH]n3C)CS[C@H]12)c1csc(N)n1 [ceftriaxone, Ceftriaxone]
induction of EAAT2 protein expression or glutamate uptake activity [1]: only slightly induces

C[C@]12C[C@H](O)[C@H]3[C@@H](CCC4=CC(=O)CC[C@@]43C)[C@@H]1CC[C@@H]2C(=O)CO [corticosterone]
translational activator of EAAT2 [2]: translational activator of EAAT2

CC1=C(/C=C/C(C)=C/C=C/C(C)=C/C(=O)O)C(C)(C)CCC1 [retinoic acid]
PA-EAAT2 cell signal increase [3]: 2- to 3.5 fold
